In ChEMBL document CHEMBL4002548 (Eur J Med Chem, 2017) one finds IC50 and inhibition in vivo data, which are given here for 12 compounds.

What is called IC50 is the concentration needed to halve the response being measured.

Test [1] deals with Fibroblast growth factor receptor 1 (Homo sapiens, UniProt P11362). Put plainly: Inhibition of recombinant FGFR1 (unknown origin) using poly (Glu, Tyr) 4:1 after 60 mins by ELISA method.
The subject of the next test is KG-1. Kind of test: Antiproliferative activity against FGFR1-translocated human KG1 cells after 72 hrs by CCK8/SRB assay. It counts as functional, cell-based. The following applies: KG-1, 72 h. The gist of the method:
(§1)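 Cells seeded, then exposed next day to a range of compound concentrations for 72 h. Proliferation read by sulforhodamine B or CCK-8. IC50 obtained by four-parameter concentration–response curve fitting from two separate experiments. BaF3 lines stably express constitutively active TEL-FGFR4, TEL-KDR, CCDC6-RET or CCDC6-RET-V804M.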
For orientation: The SRB assay estimates cell density from bound dye.

The target in test [2] is Vascular endothelial growth factor receptor 2 (Homo sapiens, UniProt P35968). Kind of test: Inhibition of recombinant KDR (unknown origin) using poly (Glu, Tyr) 4:1 after 60 mins by ELISA method. Background: An ELISA detects its analyte on a solid surface through an enzyme-linked reagent.
Test [3] relates to SNU-16. Kind of test: Antiproliferative activity against FGFR2-amplified human SNU16 cells after 72 hrs by CCK8/SRB assay. It counts as functional, cell-based. Conditions: SNU-16, 72 h. The gist of the method: as §1
For the next test, the system named is RT-112. Put plainly: Antiproliferative activity against FGFR3-amplified human RT112 cells after 72 hrs by CCK8/SRB assay. The following applies: RT-112, 72 h. The format is functional, cell-based. The gist of the method:
as §1

Another test has as its system NCI-H1581. Put plainly: Antiproliferative activity against FGFR1-amplified human NCI-H1581 cells after 72 hrs by CCK8/SRB assay. The following applies: NCI-H1581, 72 h.
Test [4] deals with SNU-16. Kind of test: Antitumor activity against FGFR2-amplified human SNU16 cells xenografted in nude mouse assessed as tumor growth inhibition at 30 mg/kg, po qd administered for 18 days and measured on day 18 post last dose relative to vehicle-treated control. The following applies: SNU-16, po, 432 h, read-out: TGI. It counts as functional. In outline:
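Male nude mice, 4-6 weeks old, kept under SPF conditions. Tumours grown s.c. from 5×10^6 cells, then passaged as 1 mm³ fragments by trocar. Randomised at 120–150 mm³ (n=6 treated, 12 vehicle). Compound given orally once daily, 10 days for NCI-H1581 and 18 days for SNU16. Calipers twice weekly; V = L×W²/2. TGI taken on final day from volume change versus vehicle.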
(In xenograft studies the graft and the host belong to different species.)

The test system of another test is BaF3. Kind of test: Antiproliferative activity against mouse BAF3 cells expressing CCDC6-RET […] mutant after 72 hrs by CCK8/SRB assay. It counts as functional, cell-based. The following applies: BaF3, 72 h. The gist of the method: as §1
Test [5] can be described thus: Inhibition of recombinant RET […] mutant (unknown origin) using poly (Glu,Tyr) 4:1 as substrate after 60 mins by ELISA. Also noted: species or system Homo sapiens. In outline: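 Poly(Glu,Tyr) 4:1 pre-coated at 20 µg/mL as substrate. Reaction with 10 µmol/L ATP in HEPES pH 7.4 buffer containing MgCl2, MnCl2, Na3VO4 and DTT; compound in 1% DMSO, with 1% DMSO as negative control; started by adding kinase. Run 60 min at 37 °C. Phosphotyrosine detected with PY99 and HRP anti-mouse IgG, o-phenylenediamine colour read at 490 nm. IC50 from inhibition curves, two separate experiments.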

Chain of Vascular endothelial growth factor receptor 2 (P35968 whole entry): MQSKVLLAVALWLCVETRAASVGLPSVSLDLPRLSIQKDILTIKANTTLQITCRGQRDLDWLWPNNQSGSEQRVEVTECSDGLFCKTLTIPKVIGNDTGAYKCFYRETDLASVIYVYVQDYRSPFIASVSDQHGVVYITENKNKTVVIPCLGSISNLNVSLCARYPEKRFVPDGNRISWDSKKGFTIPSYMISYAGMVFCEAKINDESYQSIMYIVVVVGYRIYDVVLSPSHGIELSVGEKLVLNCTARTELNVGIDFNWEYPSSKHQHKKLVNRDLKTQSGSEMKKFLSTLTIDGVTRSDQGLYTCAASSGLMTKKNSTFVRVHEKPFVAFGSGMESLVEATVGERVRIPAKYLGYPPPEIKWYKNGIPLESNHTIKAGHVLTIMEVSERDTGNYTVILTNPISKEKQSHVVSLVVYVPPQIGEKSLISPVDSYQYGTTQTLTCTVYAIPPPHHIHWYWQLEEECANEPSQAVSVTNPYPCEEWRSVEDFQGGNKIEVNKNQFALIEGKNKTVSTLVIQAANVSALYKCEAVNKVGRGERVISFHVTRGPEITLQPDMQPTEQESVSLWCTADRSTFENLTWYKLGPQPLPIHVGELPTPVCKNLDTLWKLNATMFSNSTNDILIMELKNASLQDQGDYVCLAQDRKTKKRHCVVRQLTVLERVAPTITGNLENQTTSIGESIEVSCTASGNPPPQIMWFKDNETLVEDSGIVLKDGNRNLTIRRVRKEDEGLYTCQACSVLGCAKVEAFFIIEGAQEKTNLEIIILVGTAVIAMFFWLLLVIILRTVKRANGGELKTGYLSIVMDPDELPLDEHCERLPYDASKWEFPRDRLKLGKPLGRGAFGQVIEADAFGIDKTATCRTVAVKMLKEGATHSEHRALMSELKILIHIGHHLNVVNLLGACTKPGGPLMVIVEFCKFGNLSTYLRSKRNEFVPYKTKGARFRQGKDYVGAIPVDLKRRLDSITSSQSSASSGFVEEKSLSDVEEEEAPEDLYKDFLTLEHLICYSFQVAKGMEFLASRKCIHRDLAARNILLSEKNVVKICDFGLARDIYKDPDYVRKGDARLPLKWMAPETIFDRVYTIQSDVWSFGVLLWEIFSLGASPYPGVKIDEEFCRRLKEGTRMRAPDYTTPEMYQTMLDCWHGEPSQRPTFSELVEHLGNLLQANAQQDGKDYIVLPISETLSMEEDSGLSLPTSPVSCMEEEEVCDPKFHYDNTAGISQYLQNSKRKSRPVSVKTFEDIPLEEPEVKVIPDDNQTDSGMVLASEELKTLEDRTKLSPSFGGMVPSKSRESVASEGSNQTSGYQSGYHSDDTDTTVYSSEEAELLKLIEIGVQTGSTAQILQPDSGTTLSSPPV
Chain of Fibroblast growth factor receptor 1 (P11362 whole entry): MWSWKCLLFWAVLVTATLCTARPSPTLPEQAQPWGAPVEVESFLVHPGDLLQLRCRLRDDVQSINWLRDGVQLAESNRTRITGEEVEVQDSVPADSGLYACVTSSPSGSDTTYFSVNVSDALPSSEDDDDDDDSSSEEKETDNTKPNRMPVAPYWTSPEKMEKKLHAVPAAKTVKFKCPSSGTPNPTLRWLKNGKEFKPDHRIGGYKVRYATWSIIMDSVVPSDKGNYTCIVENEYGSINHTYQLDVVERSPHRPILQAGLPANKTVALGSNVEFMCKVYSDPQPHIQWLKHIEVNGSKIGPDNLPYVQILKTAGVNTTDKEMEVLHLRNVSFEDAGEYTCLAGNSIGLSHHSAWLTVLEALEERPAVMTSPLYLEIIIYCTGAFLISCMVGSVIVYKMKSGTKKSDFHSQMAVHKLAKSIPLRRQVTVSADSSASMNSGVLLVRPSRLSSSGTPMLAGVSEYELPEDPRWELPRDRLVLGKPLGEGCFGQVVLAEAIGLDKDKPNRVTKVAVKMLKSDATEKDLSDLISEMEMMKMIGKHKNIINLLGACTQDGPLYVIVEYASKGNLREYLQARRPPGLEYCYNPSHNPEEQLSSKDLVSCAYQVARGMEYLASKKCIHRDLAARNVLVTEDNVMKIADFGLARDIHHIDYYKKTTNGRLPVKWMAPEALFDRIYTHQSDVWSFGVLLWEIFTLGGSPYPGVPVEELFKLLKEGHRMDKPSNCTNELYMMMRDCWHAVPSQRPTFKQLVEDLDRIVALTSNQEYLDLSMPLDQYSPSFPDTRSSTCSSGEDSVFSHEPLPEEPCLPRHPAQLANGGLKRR

Regarding `CN1CCN(Cc2ccc(NC(=O)c3ccc(C(F)(F)F)c(C#Cc4cncc5ccccc45)c3)cc2C(F)(F)F)CC1`, the values for the half-maximal inhibitory concentration (IC50) (in test [1]; in the test with KG-1) were more than 100 nM and more than 500 nM, respectively.
On to `CN1CCN(Cc2ccc(NC(=O)c3cccc(C#Cc4cncc5ccccc45)c3)cc2C(F)(F)F)CC1`, for which the IC50 in test [2] turned out to be 2.5 nM; in the test on KG-1, 67.6 nM.
In the case of `Cc1ccc(C(=O)Nc2ccc(CN3CCN(C)CC3)c(C(F)(F)F)c2)cc1C#Cc1cncc2ccccc12`, the IC50 in test [2] was determined as 79.1 nM; in test [1] it was 1.2 nM; in the test with KG-1, 175 nM.
In the case of `CC(C)c1ccc(C(=O)Nc2ccc(CN3CCN(C)CC3)c(C(F)(F)F)c2)cc1C#Cc1cncc2ccccc12`, the IC50 in [1] was more than 100 nM.
Turning to `Cc1ccc(C(=O)Nc2ccc(CN3CCN(C)CC3)c(C(F)(F)F)c2)cc1C#Cc1cnc2cccnn12` [PONATINIB], the IC50 was found to be 33.6 nM in the test on SNU-16 [3]; 736 nM with RT-112; 194 nM in the test with NCI-H1581; 71.5 nM in the test with BaF3; 1.9 nM in [5]; 17.2 nM in the test with KG-1. Further, the inhibition in vivo at 30 mg/kg in the test on SNU-16 [4] turned out to be 75.3%.
On to `CN1CCN(Cc2ccc(NC(=O)c3cccc(C#Cc4cncc5ccccc45)n3)cc2C(F)(F)F)CC1`, for which the IC50 in [1] was more than 100 nM.
For the compound `COc1cncc(C#Cc2cc(C(=O)Nc3ccc(CN4CCN(C)CC4)c(C(F)(F)F)c3)ccc2C)c1`, the results for the concentration for half-maximal inhibition (IC50) (in test [2]; in test [1]; in the test with KG-1) were 110 nM, 12.8 nM and 125 nM, respectively.
Compound `COc1ccc(C(=O)Nc2ccc(CN3CCN(C)CC3)c(C(F)(F)F)c2)cc1C#Cc1cncc2ccccc12` gave an IC50 in the test on KG-1 of more than 500 nM.
Regarding `CN1CCN(Cc2ccc(NC(=O)c3ccc(Cl)c(C#Cc4cncc5ccccc45)c3)cc2C(F)(F)F)CC1`, the IC50 in test [2] came out at 91.4 nM; in the test on KG-1, 88.2 nM.
On the same counts, the results for `Cc1ccc(C(=O)Nc2ccc(CN3CCN(C)CC3)c(C(F)(F)F)c2)cc1C#Cc1cncc(N2CCOCC2)c1` are 89.9 nM and 24.3 nM.
With `CN1CCN(Cc2ccc(NC(=O)c3cncc(C#Cc4cncc5ccccc45)c3)cc2C(F)(F)F)CC1`, the results for the IC50 (in test [2]; with KG-1) were 2.6 nM and more than 500 nM, respectively.
`Cc1ccc(C(=O)Nc2ccc(CN3CCN(C)CC3)c(C(F)(F)F)c2)cc1C#Cc1cncc(N2CCCC2)c1`: the IC50 in test [2] is 108 nM; with KG-1 it was 119 nM.
